The labels stand for the following.
B1: Osa-1-4 twister ribozyme (parent)
chain: CCGCCUAACACUGCCAAUGCCGGUCCCAAGCCCGGAUAAAAGUGGAGGGGGCGG

In this data set the parent is B1. Kind of data set: self-cleavage, relative activity (ratio to wild type); higher = more cleavage; co-transcriptional. In a few lines:
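Values are relative activity: the fraction cleaved, normalised to wild type. A doped DNA template for a 54-nucleotide twister ribozyme from Oryza sativa had 97 % wild-type base and 1 % of each other base at the 48 positions downstream of the cleavage site. The RNA was transcribed in vitro for 2 h at 37 °C so that it could cleave itself co-transcriptionally, then sequenced deeply, with cleavage status scored from the presence or absence of upstream sequence in reads.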
As to CCGCCUAACACUGCCAAUGCCGGUCCCAAGCCCGGAUAAAAAUGGACGGGGCGG [G42A G47C], the self-cleavage was 0.07.

For the variant CCGCCUAACACUGCCAAUGCCGGUCCCAAGCCCGGAUAAAAAUGGAUGGGGCGG [G42A G47U], the self-cleavage was 0.07.

With CCGCCUAACACUGCCAAUGCCGGUCCCAAGCCCGGAUAAAAAUGGAAGGGGCGG [G42A G47A], the self-cleavage was determined as 0.08.

Regarding CCGCCUAACACUGCCAAUGCCGGUCCCAAGCCCGGAAAAAACUGGAGGGGGCGG [G42C U37A], the self-cleavage was 0.21.

Turning to CCGCCUAACACUGCCAAUGCCGGUCCCAAGCCCGGAUAAAAAUGGAGGGCGCGG [G42A G50C], the self-cleavage came to 0.64.

Consider CCGCCUAACACUGCCAAUGCCGGUCCCAAGCCCGGAUAAAAAUGGAGGGAGCGG [G42A G50A], for which the self-cleavage turned out to be 0.45.

For CCGCCUAACACUGCCAAUGCCGGUCCCAAGCCCGGAUAAAAAUGGAGGGUGCGG [G42A G50U], the self-cleavage was determined as 0.83.

Consider CCGCCUAACACUGCCAAUGCCGGUCCCAAGCCCGGAUAAAUGGGGAGGGGGCGG [A41U U43G], for which the self-cleavage stood at 0.32.

With CCGCCUAACACUGCCAAUGCCGGUCCCAAGCCCGGAUAAAUGAGGAGGGGGCGG [A41U U43A], the self-cleavage is 0.81.

Consider CCGCCUAACACUGCCAAUGCCGGUCCCAAGCCCGGAUAAAUGCGGAGGGGGCGG [A41U U43C], for which the self-cleavage amounted to 0.33.

In the case of CCGCCUAACACUGCCAAUGCCGGUCCCAAGCCCGGAUAAAACUGGAGGGGUCGG [G42C G51U], the self-cleavage stood at 0.06.

On to CCGCCUAACACUGCCAAUGCCGGUCCCAAGCCCGGAUAAAACUGGAGGGGACGG [G42C G51A], for which the self-cleavage was 0.08.

For CCGCCUAACACUGCCAAUGCCGGUCCCAAGCCCGGAUAAAACUGGAGGGGCCGG [G42C G51C], the self-cleavage was determined as 0.06.

Take CCGCCUAACACUGCCAAUGCCGGUCCCAAGCCCGGAUAAAACUGCAGGGGGCGG [G42C G45C]: the self-cleavage was found to be 0.06.

With CCGCCUAACACUGCCAAUGCCGGUCCCAAGCCCGGAUAAAACUGAAGGGGGCGG [G42C G45A], the self-cleavage was 0.06.

For the variant CCGCCUAACACUGCCAAUGCCGGUCCCAAGCCCGGAUAAAACUGUAGGGGGCGG [G42C G45U], the self-cleavage turned out to be 0.05.

For the variant CCGCCUAACACUGCCAACGCCGGUCCCAAGCCCGGAUAAAACUGGAGGGGGCGG [G42C U18C], the self-cleavage turned out to be 0.21.

With CCGCCUAACACUGCCAAAGCCGGUCCCAAGCCCGGAUAAAACUGGAGGGGGCGG [G42C U18A], the self-cleavage worked out at 0.23.

On to CCGCCUAACACUGCCAAGGCCGGUCCCAAGCCCGGAUAAAACUGGAGGGGGCGG [G42C U18G], for which the self-cleavage turned out to be 0.32.

For the variant CCGCCUAACACGGCCAAUGCCGGUCCCAAGCCCGGAUAAAACUGGAGGGGGCGG [G42C U12G], the self-cleavage turned out to be 0.06.

For the variant CCGCCUAACACCGCCAAUGCCGGUCCCAAGCCCGGAUAAAACUGGAGGGGGCGG [G42C U12C], the self-cleavage is 0.08.

Turning to CCGCCUAACACAGCCAAUGCCGGUCCCAAGCCCGGAUAAAACUGGAGGGGGCGG [G42C U12A], the self-cleavage amounted to 0.09.

Take CCGCCUAACACUGCCAAUGCCGGUCCCAAGCCCGGAUAAAAAUGGAGGCGGCGG [G42A G49C]: the self-cleavage is 0.07.

Consider CCGCCUAACACUGCCAAUGCCGGUCCCAAGCCCGGAUAAAAAUGGAGGUGGCGG [G42A G49U], for which the self-cleavage came to 0.06.

Regarding CCGCCUAACACUGCCAAUGCCGGUCCCAAGCCCGGAUAAAAAUGGAGGAGGCGG [G42A G49A], the self-cleavage is 0.07.

In the case of CCGCCUAACACUGCCAAUGCCGGUCCCAAGCCCGGAUAAAACUGGAGGGGGCGA [G42C G54A], the self-cleavage was 0.26.

As to CCGCCUAACACUGCCAAUGCCGGUCCCAAGCCCGGAUAAAACUGGAGGGGGCGC [G42C G54C], the self-cleavage came out at 0.3.

Take CCGCCUAACACUGCCAAUGCCGGUCCCAAGCCCGGAUAAAACUGGAGGGGGCGU [G42C G54U]: the self-cleavage came out at 0.43.

As for CCGCCUAACACUGCCAAUGCCGGUCCCAAGCCCGGAUAAAACUGGAGGUGGCGG [G42C G49U], the self-cleavage is 0.05.

As for CCGCCUAACACUGCCAAUGCCGGUCCCAAGCCCGGAUAAAACUGGAGGCGGCGG [G42C G49C], the self-cleavage came to 0.07.

For CCGCCUAACACUGCCAAUGCCGGUCCCAAGCCCGGAUAAAACUGGAGGAGGCGG [G42C G49A], the self-cleavage was determined as 0.06.

CCGCCUAACACUGCCAAUGCCGGUCCCAAGCCCGGAUAAAAAUAGAGGGGGCGG [G42A G44A]: the self-cleavage turned out to be 0.5.

Take CCGCCUAACACUGCCAAUGCCGGUCCCAAGCCCGGAUAAAAAUCGAGGGGGCGG [G42A G44C]: the self-cleavage amounted to 0.57.

For CCGCCUAACACUGCCAAUGCCGGUCCCAAGCCCGGAUAAAAAUUGAGGGGGCGG [G42A G44U], the self-cleavage is 0.31.

With CCGCCUAACACUGCCAAUGCCGGUCCCAAGCCCGGAUAAAACUGGAGGGGGCAG [G42C G53A], the self-cleavage worked out at 0.14.

Consider CCGCCUAACACUGCCAAUGCCGGUCCCAAGCCCGGAUAAAACUGGAGGGGGCUG [G42C G53U], for which the self-cleavage turned out to be 0.08.

Take CCGCCUAACACUGCCAAUGCCGGUCCCAAGCCCGGAUAAAACUGGAGGGGGCCG [G42C G53C]: the self-cleavage was 0.07.

In the case of CCGCCUAACACUGCCAAUGCCGGUCCCAAGCCCGGAUAAAAAUGGAGGGGGCGG [G42A], the self-cleavage came out at 0.84.

CCGCCUAACACUGCCAAUGCCGGUCCCAAGCCCGGAUAAAACUGGAGGGGGCGG [G42C]: the self-cleavage was found to be 0.4.

As for CCGCCUAACACUGCCAAUGCCGGUCCCAAGCCCGGAUAAAAAUGGAGAGGGCGG [G42A G48A], the self-cleavage was determined as 0.06.

In the case of CCGCCUAACACUGCCAAUGCCGGUCCCAAGCCCGGAUAAAAAUGGAGUGGGCGG [G42A G48U], the self-cleavage amounted to 0.05.

For CCGCCUAACACUGCCAAUGCCGGUCCCAAGCCCGGAUAAAAAUGGAGCGGGCGG [G42A G48C], the self-cleavage amounted to 0.06.

In the case of CCGCCUAACACUGCCAAUGCCGGUCCCAAGCCCGGAUAAAAAUGGAGGGGGCGA [G42A G54A], the self-cleavage worked out at 0.76.

Consider CCGCCUAACACUGCCAAUGCCGGUCCCAAGCCCGGAUAAAAAUGGAGGGGGCGC [G42A G54C], for which the self-cleavage turned out to be 0.82.

For CCGCCUAACACUGCCAAUGCCGGUCCCAAGCCCGGAUAAAAAUGGAGGGGGCGU [G42A G54U], the self-cleavage was 0.8.

Regarding CCGCCUAACACUGCCAAUGCCGGUCCCAAGCCCGGAUAAAUGUGGAGGGGGCGU [A41U G54U], the self-cleavage came to 0.99.

In the case of CCGCCUAACACUGCCAAUGCCGGUCCCAAGCCCGGAUAAAAAUGGAGGGGACGG [G42A G51A], the self-cleavage worked out at 0.28.

As to CCGCCUAACACUGCCAAUGCCGGUCCCAAGCCCGGAUAAAAAUGGAGGGGCCGG [G42A G51C], the self-cleavage was 0.06.

With CCGCCUAACACUGCCAAUGCCGGUCCCAAGCCCGGAUAAAAAUGGAGGGGUCGG [G42A G51U], the self-cleavage was 0.1.

The record behind these values is the RNAGym collection of RNA variant scans (doi:10.1002/anie.201605470).
